Our source for the IC50 and Decrease values is ChEMBL document CHEMBL1124191, “Design of rat renin inhibitory peptides” (J Med Chem, 1988).

Structures are written as SMILES. pIC50: −log10 of the molar value. *1 amine or outer side, *2 acyl side, *3 side chain or, on linkers, in order; H or OH if unused. Where a SMILES comes first, the peptide text is derived from it. [ ]: non-standard residue; d: D form. Ahppa(3S,4S) = O=C(C[C@H](O)[C@H](Cc1ccccc1)N[*:1])[*:2]; ACHPA = O=C(C[C@H](O)[C@H](CC1CCCCC1)N[*:1])[*:2]; 1Nal = N[C@@H](Cc1cccc2ccccc12)C(=O)O; Sta = CC(C)C[C@H](N)[C@@H](O)CC(=O)O; Chg = N[C@H](C(=O)O)C1CCCCC1

The first experiment concerns the target T1, Renin (Homo sapiens, UniProt P00797).
T1 sequence (P00797 whole entry): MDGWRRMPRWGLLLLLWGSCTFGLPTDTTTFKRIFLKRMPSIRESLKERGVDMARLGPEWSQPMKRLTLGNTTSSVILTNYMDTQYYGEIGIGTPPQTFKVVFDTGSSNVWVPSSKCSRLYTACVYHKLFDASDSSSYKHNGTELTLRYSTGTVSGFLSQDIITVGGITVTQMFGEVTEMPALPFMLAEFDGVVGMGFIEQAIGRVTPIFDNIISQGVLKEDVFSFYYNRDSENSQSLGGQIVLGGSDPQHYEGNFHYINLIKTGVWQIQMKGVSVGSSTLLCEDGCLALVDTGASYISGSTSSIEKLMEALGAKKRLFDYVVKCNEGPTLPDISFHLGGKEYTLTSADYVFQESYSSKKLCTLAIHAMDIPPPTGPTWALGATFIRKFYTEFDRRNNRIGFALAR
The experiment in a line: Compound was tested for its inhibitory activity against human plasma renin. The format is cell-free.
As for `CC(=O)N[C@@H](Cc1cnc[nH]1)C(=O)N1CCC[C@@H]1C(=O)N[C@@H](Cc1ccccc1)C(=O)N[C@@H](Cc1cnc[nH]1)C(=O)N[C@@H](CC(C)C)[C@@H](O)CC(=O)N[C@@H](CC(C)C)C(=O)N[C@@H](Cc1ccccc1)C(N)=O`, the pIC50 is 7.85.

With `CC(=O)N[C@@H](Cc1cnc[nH]1)C(=O)N1CCC[C@@H]1C(=O)N[C@@H](Cc1ccccc1)C(=O)N[C@H](C(=O)N[C@@H](CC(C)C)[C@@H](O)CC(=O)N[C@@H](CC(C)C)C(=O)N[C@@H](Cc1ccccc1)C(N)=O)C(C)C`, the pIC50 is 8.49. This pIC50 lies 0.64 log units higher than the previous one. Take `CC(=O)N[C@@H](Cc1cnc[nH]1)C(=O)N1CCC[C@@H]1C(=O)N[C@@H](Cc1ccccc1)C(=O)N[C@@H](Cc1cnc[nH]1)C(=O)N[C@@H](CC1CCCCC1)[C@@H](O)CC(=O)N[C@@H](CC(C)C)C(=O)N[C@@H](Cc1ccccc1)C(N)=O`: the negative logarithm of the IC50 (pIC50) is 9.30. Against the preceding compound, the pIC50 is 0.81 log units higher.

`CC(=O)N[C@@H](Cc1cnc[nH]1)C(=O)N1CCC[C@@H]1C(=O)N[C@@H](Cc1ccccc1)C(=O)N[C@H](C(=O)N[C@@H](CC1CCCCC1)[C@@H](O)CC(=O)N[C@@H](CC(C)C)C(=O)N[C@@H](Cc1ccccc1)C(N)=O)C(C)C`: the negative-log IC50 (pIC50) is 7.82.

Another experiment concerns the target T2, Renin (Rattus norvegicus, UniProt P08424).
T2 sequence (P08424 whole entry): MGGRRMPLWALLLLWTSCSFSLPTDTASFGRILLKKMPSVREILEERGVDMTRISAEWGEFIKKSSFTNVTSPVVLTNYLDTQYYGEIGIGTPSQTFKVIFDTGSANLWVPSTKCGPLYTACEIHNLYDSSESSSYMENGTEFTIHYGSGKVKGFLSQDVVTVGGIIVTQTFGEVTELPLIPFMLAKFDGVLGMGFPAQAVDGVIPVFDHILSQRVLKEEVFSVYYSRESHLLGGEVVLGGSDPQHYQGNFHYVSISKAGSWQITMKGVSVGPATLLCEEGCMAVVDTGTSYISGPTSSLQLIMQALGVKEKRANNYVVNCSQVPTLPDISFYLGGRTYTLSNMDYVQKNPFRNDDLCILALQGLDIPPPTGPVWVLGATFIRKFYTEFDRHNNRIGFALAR
The experiment in a line: Inhibitory activity against rat plasma renin in vitro. The format is cell-free. An outline of the steps: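 Pooled EDTA rat plasma with added PMSF 5 mM, 8-hydroxyquinoline 3 mM and extra EDTA 5 mM, at pH 7.4, mixed with serial 1:10 peptide dilutions (Tris/DMSO), split, and incubated 1 h at 37 and 0 °C.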
For the compound `COc1ccc(C[C@H](NC(C)=O)C(=O)N2CCC[C@H]2C(=O)N[C@@H](Cc2ccccc2)C(=O)N[C@H](C(=O)N[C@@H](CC(C)C)[C@@H](O)CC(=O)N[C@@H](CC(C)C)C(=O)N[C@@H](Cc2ccccc2)C(N)=O)C(C)C)cc1` (Ac-Y(Me)PFV[Sta]LF-NH2), the negative logarithm of the IC50 (pIC50) is 7.47. Turning to `CC(=O)N[C@@H](Cc1cccc2ccccc12)C(=O)N1CCC[C@H]1C(=O)N[C@@H](Cc1ccccc1)C(=O)N[C@H](C(=O)N[C@@H](CC(C)C)[C@@H](O)CC(=O)N[C@@H](CC(C)C)C(=O)N[C@@H](Cc1ccccc1)C(N)=O)C(C)C` (Ac-[1Nal]PFV[Sta]LF-NH2), the pIC50 was 7.30.

As to `CC(=O)N[C@H](C(=O)N1CCC[C@H]1C(=O)N[C@@H](Cc1ccccc1)C(=O)N[C@H](C(=O)N[C@@H](CC(C)C)[C@@H](O)CC(=O)N[C@@H](CC(C)C)C(=O)N[C@@H](Cc1ccccc1)C(N)=O)C(C)C)C1CCCCC1` (Ac-[Chg]PFV[Sta]LF-NH2), the negative-log IC50 (pIC50) is 6.55. This pIC50 is 0.75 log units lower than that of the compound before. The same measure, in the same setting: to `CC[C@H](C)[C@H](NC(=O)C[C@H](O)[C@H](CC1CCCCC1)NC(=O)[C@H](Cc1c[nH]cn1)NC(=O)[C@H](Cc1ccccc1)NC(=O)[C@@H]1CCCN1C(=O)[C@H](Cc1c[nH]cn1)NC(=O)[C@@H]1CCCN1)C(=O)N[C@@H](Cc1ccccc1)C(N)=O` (H-PHPFH[ACHPA]IF-NH2) belongs 7.19; to `CC[C@H](C)[C@H](NC(=O)C[C@H](O)[C@H](Cc1ccccc1)NC(=O)[C@H](Cc1c[nH]cn1)NC(=O)[C@H](Cc1ccccc1)NC(=O)[C@@H]1CCCN1C(=O)[C@H](Cc1c[nH]cn1)NC(=O)[C@@H]1CCCN1)C(=O)N[C@@H](Cc1ccccc1)C(N)=O` (H-PHPFH[Ahppa(3S,4S)]IF-NH2), 6.43; to `CC(C)[C@H](NC(=O)C[C@H](O)[C@H](Cc1ccccc1)NC(=O)[C@H](Cc1c[nH]cn1)NC(=O)[C@H](Cc1ccccc1)NC(=O)[C@@H]1CCCN1C(=O)[C@H](Cc1c[nH]cn1)NC(=O)[C@@H]1CCCN1)C(=O)N[C@@H](Cc1ccc(O)cc1)C(=O)N[C@@H](CCCCN)C(N)=O` (H-PHPFH[Ahppa(3S,4S)]VYK-NH2), 5.89. Consider `CC[C@H](C)[C@H](NC(=O)C[C@H](O)[C@H](CC(C)C)NC(=O)[C@H](Cc1c[nH]cn1)NC(=O)[C@H](Cc1ccccc1)NC(=O)[C@@H]1CCCN1C(=O)[C@H](Cc1c[nH]cn1)NC(=O)[C@@H]1CCCN1)C(=O)N[C@@H](Cc1ccccc1)C(N)=O` (H-PHPFH[Sta]IF-NH2), for which the pIC50 was 5.00. As to `CC(C)C[C@H](NC(=O)C[C@H](O)[C@H](CC(C)C)NC(=O)[C@H](Cc1cnc[nH]1)NC(=O)[C@H](Cc1ccccc1)NC(=O)[C@@H]1CCCN1C(=O)[C@H](Cc1cnc[nH]1)NC(=O)[C@@H]1CCCN1)C(=O)N[C@@H](Cc1ccccc1)C(N)=O` (H-PHPFH[Sta]LF-NH2), the pIC50 was 6.62. The same measure, in the same setting: under `CC(C)C[C@H](NC(=O)C[C@H](O)[C@H](CC(C)C)NC(=O)[C@H](Cc1c[nH]cn1)NC(=O)[C@H](Cc1ccccc1)NC(=O)[C@@H]1CCCN1C(=O)[C@H](Cc1c[nH]cn1)NC(=O)[C@@H]1CCCN1)C(=O)N[C@@H](Cc1ccc(O)cc1)C(=O)N[C@@H](Cc1ccc(O)cc1)C(N)=O` (H-PHPFH[Sta]LYY-NH2) stands 6.11. Still for that read-out and setting: under `CC(C)C[C@H](NC(=O)[C@H](Cc1c[nH]cn1)NC(=O)[C@H](Cc1ccccc1)NC(=O)[C@@H]1CCCN1C(=O)[C@H](Cc1c[nH]cn1)NC(=O)[C@@H]1CCCN1)[C@@H](O)CC(=O)N[C@H](C(=O)N[C@H](C(N)=O)[C@@H](C)O)[C@@H](C)O` (H-PHPFH[Sta]TT-NH2) stands 3.98; under `CC(C)C[C@H](NC(=O)[C@H](Cc1cnc[nH]1)NC(=O)[C@H](Cc1ccccc1)NC(=O)[C@@H]1CCCN1C(=O)[C@H](Cc1cnc[nH]1)NC(=O)[C@@H]1CCCN1)[C@@H](O)CC(=O)N[C@@H](Cc1ccc(O)cc1)C(=O)N[C@@H](Cc1ccc(O)cc1)C(N)=O` (H-PHPFH[Sta]YY-NH2), 5.80. `CC(C)C[C@H](NC(=O)[C@H](Cc1cnc[nH]1)NC(=O)[C@H](Cc1ccccc1)NC(=O)[C@@H]1CCCN1C(=O)[C@H](Cc1cnc[nH]1)NC(=O)[C@@H]1CCCN1)[C@@H](O)CC(=O)N[C@@H](Cc1ccc(O)cc1)C(=O)N[C@@H](Cc1ccc(O)cc1)C(=O)N[C@@H](CCCCN)C(N)=O` (H-PHPFH[Sta]YYK-NH2): the pIC50 was 4.46. Compound `CC(C)C[C@H](NC(=O)[C@H](Cc1c[nH]cn1)NC(=O)[C@H](Cc1ccccc1)NC(=O)[C@@H]1CCCN1C(=O)[C@H](Cc1c[nH]cn1)NC(=O)[C@@H]1CCCN1)[C@@H](O)CC(=O)N[C@@H](Cc1ccc(O)cc1)C(=O)N[C@@H](Cc1ccc(O)cc1)C(=O)N[C@@H](CO)C(=O)N[C@@H](CCCCN)C(N)=O` (H-PHPFH[Sta]YYSK-NH2) had a pIC50 of 5.10.

Another experiment concerns Rattus norvegicus. The experiment in a line: Compound evaluated for decrease in mean arterial pressure at a minimal dose of 3 ug/kg in rats. The format is functional, Artery.
With `CC(=O)N[C@@H](Cc1c[nH]cn1)C(=O)N1CCC[C@H]1C(=O)N[C@@H](Cc1ccccc1)C(=O)N[C@H](C(=O)N[C@@H](CC(C)C)[C@@H](O)CC(=O)N[C@@H](CC(C)C)C(=O)N[C@@H](Cc1ccccc1)C(N)=O)C(C)C`, the Decrease is listed as 4.9%.

For a further experiment, the system named is Rattus norvegicus. The experiment in a line: Compound evaluated for decrease in mean arterial pressure at a minimal dose of 100 ug/kg in rats. The format is functional, Artery.
Turning to `CC(=O)N[C@@H](Cc1c[nH]cn1)C(=O)N1CCC[C@H]1C(=O)N[C@@H](Cc1ccccc1)C(=O)N[C@@H](Cc1c[nH]cn1)C(=O)N[C@@H](CC(C)C)[C@@H](O)CC(=O)N[C@@H](CC(C)C)C(=O)N[C@@H](Cc1ccccc1)C(N)=O`, the Decrease was determined as 13.2%.
